# According to ChEMBL document CHEMBL5352489, “Development of potent and selective degraders of PI5P4Kγ” (Eur J Med Chem, 2023):
# The source made the active and inactive calls. The calls are words filed in the database; no cut-off is given here.
# Legend:
# [1] = target: T1, Phosphatidylinositol 5-phosphate 4-kinase type-2 alpha (Homo sapiens) (UniProt P48426); test: Binding affinity to full length recombinant human PI5P4Kalpha incubated for 30 mins in presence of ATP by HTRF assay
# T1 sequence (whole entry): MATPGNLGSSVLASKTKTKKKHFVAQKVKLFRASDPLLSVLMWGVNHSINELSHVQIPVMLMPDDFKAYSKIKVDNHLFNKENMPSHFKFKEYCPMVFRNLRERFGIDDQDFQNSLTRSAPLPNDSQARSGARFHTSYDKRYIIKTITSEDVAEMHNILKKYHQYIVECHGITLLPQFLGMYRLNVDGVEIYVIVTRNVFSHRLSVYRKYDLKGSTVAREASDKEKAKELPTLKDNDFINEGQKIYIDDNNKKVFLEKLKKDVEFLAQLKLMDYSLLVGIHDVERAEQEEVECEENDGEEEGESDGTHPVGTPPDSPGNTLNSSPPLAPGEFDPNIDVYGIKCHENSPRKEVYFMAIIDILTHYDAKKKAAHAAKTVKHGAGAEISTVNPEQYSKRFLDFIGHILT
# [2] = target: T1, Phosphatidylinositol 5-phosphate 4-kinase type-2 alpha (Homo sapiens); test: Induction of PI5P4Kalpha degradation in human MOLT-4 cells at 1 to 10 uM incubated for 6 hrs by Immunoblot analysis; format: cell-based; settings: dose 1-10 µM
# In short: (§1)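 MOLT-4 cells were grown in RPMI-1640 with L-glutamine, 10% FBS and 1% penicillin/streptomycin, then exposed to compound for 6 h. Cells were lysed in RIPA buffer (pH 8.0) with protease and phosphatase inhibitors, and protein was measured by BCA. Equal protein was run on 4–12% gels and blotted to PVDF. Membranes were probed with PI5P4Kα or PI5P4Kβ antibody at 4 °C overnight, then with IRDye secondary for 1 h at RT, and imaged on an Odyssey.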
# [3] = target: T2, Phosphatidylinositol 5-phosphate 4-kinase type-2 beta (Homo sapiens) (UniProt P78356); test: Induction of PI5P4Kbeta degradation in human MOLT-4 cells at 1 to 10 uM incubated for 6 hrs by Immunoblot analysis; format: cell-based; settings: dose 1-10 µM; in short: as §1
# T2 sequence (whole entry): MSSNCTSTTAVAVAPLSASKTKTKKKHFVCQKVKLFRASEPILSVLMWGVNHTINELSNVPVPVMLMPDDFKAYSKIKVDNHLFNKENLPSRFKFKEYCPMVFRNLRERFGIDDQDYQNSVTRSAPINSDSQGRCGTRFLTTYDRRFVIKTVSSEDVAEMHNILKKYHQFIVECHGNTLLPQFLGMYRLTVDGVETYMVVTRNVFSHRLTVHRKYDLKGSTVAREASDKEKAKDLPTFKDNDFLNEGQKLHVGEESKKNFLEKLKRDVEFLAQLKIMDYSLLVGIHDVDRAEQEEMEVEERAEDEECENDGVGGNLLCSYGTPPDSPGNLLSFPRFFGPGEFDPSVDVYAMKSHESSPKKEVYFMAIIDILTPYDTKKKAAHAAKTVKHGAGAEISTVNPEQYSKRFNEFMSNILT
# [4] = target: T2, Phosphatidylinositol 5-phosphate 4-kinase type-2 beta (Homo sapiens); test: Binding affinity to full length wild type human PI5P4Kbeta by KINOMEscan KdELECT assay
Activity [1],Activity [2],Activity [3],Activity [4],SMILES
inactive,inactive,inactive,inactive,CC(=O)N[C@H](C(=O)N1C[C@H](O)C[C@H]1C(=O)N[C@@H](C)c1ccc(-c2scnc2C)cc1OCCCCCNC(=O)c1ccc(C(=O)Nc2cccc(Nc3cc(-c4c[nH]c5ccccc45)ncn3)c2)cc1)C(C)(C)C
inactive,inactive,inactive,inactive,Cc1ncsc1-c1ccc([C@H](C)NC(=O)[C@@H]2C[C@@H](O)CN2C(=O)[C@@H](NC(=O)CCCCCCCCC(=O)Nc2ccc(C(=O)Nc3cccc(Nc4cc(-c5c[nH]c6ccccc56)ncn4)c3)cc2)C(C)(C)C)cc1
inactive,inactive,inactive,inactive,"Cc1ncsc1-c1ccc([C@H](C)NC(=O)[C@@H]2C[C@@H](O)CN2C(=O)C(NC(=O)CCCCCCC(=O)Nc2ccc(C(=O)Nc3cccc(Nc4cc(-c5c[nH]c6ccccc56)ncn4)c3)cc2)C(C)(C)C)cc1 (single isomer, unassigned)"
inactive,inactive,inactive,inactive,Cc1ncsc1-c1ccc([C@H](C)NC(=O)[C@@H]2C[C@@H](O)CN2C(=O)[C@@H](NC(=O)CCCCC(=O)Nc2ccc(C(=O)Nc3cccc(Nc4cc(-c5c[nH]c6ccccc56)ncn4)c3)cc2)C(C)(C)C)cc1
inactive,inactive,inactive,inactive,Cc1ncsc1-c1ccc([C@H](C)NC(=O)[C@@H]2C[C@@H](O)CN2C(=O)[C@@H](NC(=O)CCC(=O)Nc2ccc(C(=O)Nc3cccc(Nc4cc(-c5c[nH]c6ccccc56)ncn4)c3)cc2)C(C)(C)C)cc1
